# The campaign covered roughly 30,000 compounds. About 80 (0.3%) were called active.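 Rule for the calls: active = mutant and wild-type yeast strains alike exhibit over 30% growth inhibition; inconclusive = a strain exceeds 50% while the second remains under 30%; inactive = the rest.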 Only a selection was taken, and actives are over-represented in it overall.
# Assay: S. cerevisiae growth inhibition, turbidity – wild-type and eIF2Bepsilon R284H mutant, A595, cytotoxicity control for eIF2B function restoration project, primary screen (AID 685);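 note: 0% = untreated cell controls and 100% = YPD media blanks without cells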
# Settings: 16 h, stronger effect = higher value, screened at 25 µM (by protocol)
# Outline: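 Schedule: 16 h growth with compound, 30 °C. System: yeast, wild-type or eIF2Bepsilon-R284H mutant. Doses: one dose, 25 µM compound[…]. Buffer or medium: YPD. Signal: turbidity measured as absorbance at 595 nm. Read-out basis: growth inhibition (%) versus cell controls and blanks.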
# [1] = S. cerevisiae eIF2Bepsilon-R284H mutant growth
Compound,growth inhibition [1] [%],growth inhibition (S. cerevisiae wild-type growth)
Cc1ccc(S(=O)(=O)N2CCN(S(=O)(=O)N3CCOCC3)CC2)cc1,-11.9,10.3% (inactive)
CC(C)Oc1ccc(Oc2ccc(C(F)(F)F)cn2)cc1,7.69,6% (inactive)
Cc1ccc(C(=O)CSc2nnc(Cn3nnc4ccccc43)n2C)cc1,3.7,16.7% (inactive)
CCOc1ccc(S(=O)(=O)Nc2ccc(S(=O)(=O)Nc3cc(OC)ccc3OC)cc2)cc1,6.38,5.67% (inactive)
O=C(CCS(=O)(=O)c1cccc2nsnc12)N1CCN(c2ccccc2F)CC1,12.5,11.5% (inactive)
Cc1ccc(OCCCC(=O)Nc2ccc(N3CCOCC3)cc2)cc1,-14.3,12.7% (inactive)
COc1ccc(S(=O)(=O)NCc2ccc(C(=O)N(C)Cc3ccco3)cc2)cc1,6.06,-4.07% (inactive)
C/C(=N\NC(=O)c1nc(C)cc(C)n1)c1ccccc1,24.3,15.2% (inactive)
Cc1ccc(C2C(C#N)C(C#N)N3CCCN23)cc1 (stereo not drawn),13,-7.5% (inactive)
Cc1[nH][nH]c(=O)c1N=Nc1ccccc1,8.33,25.8% (inactive)
O=C(C1CCC(C(=O)N2CCCC2)CC1)N1CCCC1 (stereo not drawn),-12.9,-0.38% (inactive)
O=C(c1cccc(F)c1)N1CCC(O)(c2cccnc2)CC1,-27.3,1.72% (inactive)
Cc1cc(C)n(-c2ccc(Cl)c(C(=O)O)n2)n1,-10,22.7% (inactive)
Cc1cccn2c(=O)c(/C=C(\C#N)S(=O)(=O)c3ccc(Cl)cc3)c(N3CCC(C(N)=O)CC3)nc12,0,7.31% (inactive)
CCOC(=O)c1cc2c(ccn2C)n1CC(=O)N1CCC(C)CC1,4.55,-20.7% (inactive)
Cc1nnc(SCC(=O)Nc2ncc3c(n2)CC(C)(C)CC3=O)s1,10.3,35% (inactive)
CCOc1ccc(NC(=O)C2CCCN(C(=O)Nc3ccccc3)C2)cc1 (stereo not drawn),8.33,16.3% (inactive)
COc1ccc(NC(=O)CC2COc3ccccc3O2)c(OC)c1 (stereo not drawn),19.1,20% (inactive)
Cc1ccccc1-c1nnc(SCC(=O)NCc2ccc3c(c2)OCO3)n1C,8.14,13.1% (inactive)
CN1CCN(C(=O)Cn2c(C(F)(F)F)nc3ccccc32)CC1,25,9.62% (inactive)
COc1ccc(N2CCN(C(=O)CCc3nc(-c4ccc(C)cc4)no3)CC2)cc1,5,10% (inactive)
Cc1cc(-c2ccccc2)nc(N2CCC(C(=O)NC34CC5CC(CC(C5)C3)C4)CC2)n1,-19.1,2.16% (inactive)

Compound,growth inhibition [1] [%],growth inhibition (S. cerevisiae wild-type growth)
COC(=O)/C(NC(C)=O)=C(\C)c1ccc(Cl)cc1,-32.3,8.3% (inactive)
CCOC(=O)C1=C(C)NC(SC)=NC1c1ccccc1 (stereo not drawn),-3.45,-15.1% (inactive)
CCCCSc1[nH]c(=O)c(C(=O)OCC)cc1C#N,5,2.76% (inactive)
CCn1c(-c2ccoc2C)n[nH]c1=S,22.8,21.4% (inactive)
CC(C)N(C(=O)COC(=O)c1ccccc1C(=O)N1CCN(c2ccc(F)cc2)CC1)C(C)C,-1.35,-10% (inactive)
c1ccc(CSCCc2ccncc2)cc1,20,22.3% (inactive)
CCN(CC)C(=O)CSc1ncnc2c1cnn2-c1ccccc1,-12.9,1.3% (inactive)
CC1CC2=C(CC1/C=N/NC(N)=S)C(C)(C)CCC2 (stereo not drawn),41.9,30% (active)
CC(=NCc1ccco1)c1c(C(F)(F)F)[nH]n(-c2nc3ccccc3s2)c1=O,7.61,34.2% (inactive)
CCSc1ccccc1C(=O)NCc1ccc(OC)cc1,10.3,2.69% (inactive)
CCCCOc1ccc(C(=O)NCc2ccncc2)cc1,18.6,33.8% (inactive)
Cc1cccc(N(CC(=O)N2CCOCC2)S(C)(=O)=O)c1,-23.8,4.83% (inactive)
Cc1cc(C(=O)Nc2ccccc2N2CCOCC2)c2ccccc2n1,15.2,28.1% (inactive)
CC/S(CC1CC1(Cl)Cl)=N\S(=O)(=O)c1ccc(C)cc1 (stereo not drawn),25.5,20.7% (inactive)
O=S(=O)(NCC1OCCc2ccccc21)c1ccccc1 (stereo not drawn),15.2,16.1% (inactive)
CC(C)=C1SC(N2CCN(c3cccc(C)c3)CC2)=NC1=O,16.2,11.8% (inactive)
CCCCN1C(=O)/C(=C2/C=CC=CN2C)SC1=S,18.9,21.5% (inactive)
Cc1cc(=O)[nH]c(SCC(=O)N2c3ccccc3CC2C)n1 (stereo not drawn),3.57,4.67% (inactive)
CC(C)(C)N1CC(c2nc3ccccc3n2Cc2ccc(F)cc2)CC1=O (stereo not drawn),20,5% (inactive)
O=S1(=O)C=C(SCCN2CCCC2)c2ccccc21,13.5,27.4% (inactive)
Cc1ccc(OCC(=O)Nn2cnc3ccccc32)cc1,-33.3,-14% (inactive)
COc1cccc2c1OCC1COc3c(c(=O)n(C)c(=O)n3C)C21 (stereo not drawn),8.33,14.8% (inactive)

# — PubChem BioAssay AID685 (PCMD, 2007)
